Compound activity as filed in PubChem.
Rows were chosen to be rich in hits. Some 1.3% of all compounds tested hit in one or more screens of this group.
Smad3 inh: Smad3 (human) transcription factor binding inhibition | inhibition, % at 25 µM | TR-FRET Smad3/Dy647-FoxH1 peptide binding, europium anti-His | actives 0.29% (n = 88,000) | P84022 | AID 630;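 active = compounds that reduce the energy-transfer binding signal between the protein and its labelled peptide by more than half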;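 also: 0% = Smad3 plus labelled peptide maximal FRET and 100% = peptide-only background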
Phagocyt inh: inhibitors of macrophage phagocytosis; J774A.1 macrophage IgG-bead phagocytosis, imaging; inhibition, % at 5 µM; actives 0.07% (n = 110,000);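 active = inhibition above the mean of the plate negative controls plus 5 SD, cut at about 13% in these data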;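 also: phagocytic index as fraction of beads internalized from green versus red external bead signal; plate controls were DMSO negative control for no effect and cytochalasin-D positive control for full effect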
Mac1 fbg inh: blocks human CD11b/CD18 adhesion to fibrinogen. P05107+P11215. K562 CD11b/CD18 adhesion to fibrinogen, ATPlite luminescence; Mn2+ added to activate the integrin. inhibition, % at 10 µM. actives 0.54% (n = 93,000). AID 1497;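 active = primary inhibition of 50% or more at 10 µM, then 40% or more on retest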
EphB4 antag: EphB4-ephrin-B2 interaction antagonism; inhibition, % at 7 µM; EphB4 LBD / TNYL-RAW-Alexa532 peptide, fluorescence polarization; actives 0.15% (n = 97,000); AID 720; P54760;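 active = inhibition above the screen-wide mean inhibition plus 3 SD, cut at about 15% in these data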;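 also: 0% = DMSO wells and 100% = excess unlabeled TNYL-RAW peptide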
CD11b adhes enh: increases human CD11b/CD18 adhesion to fibrinogen. activation, % at 10 µM. P05107+P11215. actives 0.07% (n = 93,000). K562 CD11b/CD18 adhesion to fibrinogen, ATPlite luminescence;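 active = 10 µM primary screen giving 50% or more activity, confirmed by 40% or more on retest at that dose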
HIV Rev-RRE inh: HIV Rev-RRE protein-RNA interaction inhibition; Rev peptide-RRE RNA binding, FRET; inhibition, % at 8 µM; actives 0.79% (n = 97,000); AID 704;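 active = inhibition above the screen-wide mean plus 3 SD, cut at about 35% in these data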;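 also: 0% = median DMSO wells and 100% = median Neomycin B control wells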
Target sequence (P05866 whole entry, looked up): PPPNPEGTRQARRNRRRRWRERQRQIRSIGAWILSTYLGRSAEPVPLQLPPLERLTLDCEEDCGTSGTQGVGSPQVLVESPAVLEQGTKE
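Assay system: labelled RRE RNA duplex and labelled Rev peptide / Medium: HEPES pH 7.5 salt buffer with EDTA / Reagent: labelled Rev peptide / Schedule: 5 + 15 min at 25 °C / Signal: FRET, excitation 480 nm, emission 540 nm donor and 671 nm acceptor / Benchmarks: DMSO and neomycin B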
Starred values were filed as active, the others as inactive; . = no result given; [ ] = another dose, or the depositor's remark.

SMILES	Smad3 inh	Phagocyt inh	Mac1 fbg inh	EphB4 antag	CD11b adhes enh	HIV Rev-RRE inh
CC(C)Cn1c(N)c(C(=O)COC(=O)c2cc(-c3ccco3)nc3ccccc23)c(=O)n(C)c1=O	18	1	.	-7	.	-20
O=C1c2ccccc2-c2ccc(N(Cc3ccc(Br)cc3)Cc3ccc(Br)cc3)cc21	4	.	.	.	.	.
O=C(CCSc1ccc(Cl)c(Cl)c1)NC12CC3CC(CC(C3)C1)C2	.	-5	-2	-2	-8	10
CC[n+]1c(/C=C/C=C/N(C(C)=O)c2ccccc2)sc2ccccc21	.	.	.	-23	.	129*[fluorescence artefact?]
N#CC1=C(N)SC(N)=C(C#N)C1c1ccnc2ccccc12	9	-2	-1	1	0	60*
Cc1oc(-c2ccc(Cl)cc2)nc1CN1CCCC(C(=O)NCc2cccnc2)C1 (centres undefined)	-4	0	84*	2	-10	10
Cc1cc(Cc2cc(C)c(N)cc2N)c(N)cc1N	102*	.	.	.	.	.
O=c1nc(/C=C/c2ccc(-c3ccc(F)cc3)o2)cc(C(F)(F)F)[nH]1	-6	-1	-15	-2	-1	116*[fluorescence artefact?]
Cc1nn(C)c(C)c1CN(C)C(=O)c1cc2n(n1)C(C(F)(F)F)CC(c1cccs1)N2 (centres undefined)	54*[fluorescence artefact?]	.	.	7	.	6
O=C(NCCn1ccc2ccccc21)c1ccc(S(=O)(=O)N2CCCCC2)cc1	59*	1	-36	.	-2	.
COc1ccc(S(=O)(=O)Nc2ccc(O)c(Sc3ncn[nH]3)c2)cc1	19	.	.	-3	.	4
O=C(c1ccccc1)c1nc2ccccc2n(CCCn2c(=O)c(C(=O)c3ccccc3)nc3ccccc32)c1=O	-8	0	-10	-4	132*	6
NCCNc1ncnc2ccc(Cl)cc12	-20	.	.	.	.	.
CSc1ccc(C2NC(=O)c3c(sc4c3CCN(C)C4)N2)cc1 (centres undefined)	-6	0	-2	0	0	84*
CCc1ccc(-c2nc(CSCC(=O)N3CCN(c4ccccn4)CC3)c(C)o2)cc1	10	.	.	-8	.	-3
O=C(O)CCC(O)=C1S(=O)(=O)OCCOS1(=O)=O	5	.	.	.	.	.
Cc1nn(-c2cccc(C(F)(F)F)c2)c(Cl)c1/C=N/n1cnnc1	-16	-2	12	-4	6	36*
N#CC1=C(N)OC2=C(CC/C2=C\c2ccccc2)C1c1ccccc1 (centres undefined)	.	.	.	-12	.	136*[fluorescence artefact?]
Nc1ccccc1S[C@@H](C[N+](=O)[O-])c1ccc2c(c1)OCO2	22	.	.	.	.	.
O=C1N=C(N2CCCCC2)SC1=C1CCCCC1	15	.	5	2	-5	3
COc1cccc(-c2nc(-c3ccccc3)[nH]c(=O)c2C#N)c1	.	.	.	5	.	3
CCOC(=O)c1c(C)c(C)n(Cc2cccc(OC)c2OC)c1C	.	-3	.	.	.	.
Cc1ccc(C2C3CN(C(C)C)CC=C3C(C#N)=C(N)C2(C#N)C#N)cc1 (centres undefined)	.	4	-10	.	3	.
NC[C@@H](O)CSCc1ccc(Cl)cc1	1	.	.	.	.	.
OC(Cc1ccccc1)(Cc1ccccc1)c1ccccc1	-2	.	.	.	.	.
SMILES	Smad3 inh	Phagocyt inh	Mac1 fbg inh	EphB4 antag	CD11b adhes enh	HIV Rev-RRE inh
Cc1cccc(-n2nnc(C(=O)N3CCc4ccccc4C3)c2N)c1	3	.	.	2	.	13
CCOC(=O)N1CCN(/C=C(\C#N)c2nc3ccccc3s2)CC1	16	0	2	-3	-2	53*
Oc1c(C=NCc2ccc(F)cc2)[nH]c2ccc(Br)c(Cl)c12	-3	-3	4	6	-2	99*[fluorescence artefact?]
Cc1ccccc1-n1c(SCc2c(C)noc2C)nnc1-c1cccnc1	13	-2	-2	4	-3	55*
CCS(=O)(=O)NCc1csc(C)n1	-1	-1	-9	.	-2	.
c1cn2cc(CN3CCOCC3)nc2s1	-1	-2	-6	-5	-1	10
Cc1ccc(CNc2ccc3c(c2)OCO3)cc1	-6	-1	0	1	8	75*
O=P(O)(CCP(=O)(O)c1ccccc1)c1ccccc1	1	.	.	.	.	.
